The values that follow come from ChEMBL document CHEMBL3351833, “Synthesis and Biological Evaluation of Pyrazolo[1,5-a]pyrimidine Compounds as Potent and Selective Pim-1 Inhibitors” (ACS Med Chem Lett, 2015).

Where only a bound is given, the exact number is not on record here.

A short description of test [1]: Growth inhibition of human HSC3 cells after 24 hrs by Clonogenic cell survival assay. The class given is functional, cell-based. Particulars: HSC-3, 24 h. The essentials: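 Two-dimensional colony formation (clonogenic survival) of human UM-UC-3 bladder carcinoma and HSC-3 oral squamous carcinoma cells, assessing the cytostatic effect on colony growth.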
The target of test [2] is T1, Receptor-type tyrosine-protein kinase FLT3 (Homo sapiens, UniProt P36888).
T1 sequence (P36888 whole entry): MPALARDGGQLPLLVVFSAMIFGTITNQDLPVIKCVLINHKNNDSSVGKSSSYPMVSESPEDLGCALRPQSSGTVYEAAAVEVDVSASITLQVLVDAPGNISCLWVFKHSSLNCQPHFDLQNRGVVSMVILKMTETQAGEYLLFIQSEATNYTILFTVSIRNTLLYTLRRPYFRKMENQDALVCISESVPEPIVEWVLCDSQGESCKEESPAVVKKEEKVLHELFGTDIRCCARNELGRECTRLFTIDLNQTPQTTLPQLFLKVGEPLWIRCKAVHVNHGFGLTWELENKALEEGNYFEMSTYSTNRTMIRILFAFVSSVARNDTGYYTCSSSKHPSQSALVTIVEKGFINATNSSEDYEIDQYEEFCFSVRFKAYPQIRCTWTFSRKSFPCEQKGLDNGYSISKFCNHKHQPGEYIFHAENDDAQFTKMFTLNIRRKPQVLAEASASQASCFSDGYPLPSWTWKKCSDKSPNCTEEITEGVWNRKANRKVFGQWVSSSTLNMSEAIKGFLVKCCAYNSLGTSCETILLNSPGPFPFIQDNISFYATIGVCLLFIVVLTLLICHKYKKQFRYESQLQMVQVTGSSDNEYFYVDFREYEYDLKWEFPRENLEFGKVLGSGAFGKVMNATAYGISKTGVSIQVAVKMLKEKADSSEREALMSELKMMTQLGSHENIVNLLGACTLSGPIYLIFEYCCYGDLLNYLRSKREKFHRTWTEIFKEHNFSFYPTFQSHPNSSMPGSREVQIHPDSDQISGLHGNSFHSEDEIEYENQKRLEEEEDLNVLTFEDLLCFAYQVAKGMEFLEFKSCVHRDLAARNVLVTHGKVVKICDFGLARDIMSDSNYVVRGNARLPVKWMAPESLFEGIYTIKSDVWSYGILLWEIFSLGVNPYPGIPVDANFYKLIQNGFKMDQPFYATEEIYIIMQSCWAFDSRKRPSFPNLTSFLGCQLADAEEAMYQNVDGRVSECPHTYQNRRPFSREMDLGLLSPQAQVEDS
As to the kind of experiment: Inhibition of human Flt3 (unknown origin).

Test [3] has as its target Casein kinase II subunit alpha (Homo sapiens) (UniProt P68400). As to the kind of experiment: Inhibition of CK2a (unknown origin) at 1 uM.
The target in test [4] is Tyrosine-protein kinase JAK2 (Homo sapiens) (UniProt O60674). As to the kind of experiment: Inhibition of JAK2 (unknown origin) at 1 uM.
The target in test [5] is High affinity nerve growth factor receptor (Homo sapiens) (UniProt P04629). As to the kind of experiment: Inhibition of TRKA (unknown origin) at 1 uM.
Test [6] concerns the target Receptor-type tyrosine-protein kinase FLT3 (Homo sapiens) (UniProt P36888). Particulars: 1 uM.
For test [7], the target named is Tyrosine-protein kinase Yes (Homo sapiens) (UniProt P07947). As to the kind of experiment: Inhibition of YES1 (unknown origin) at 1 uM.
Test [8] deals with Voltage-gated inwardly rectifying potassium channel KCNH2 (Homo sapiens, UniProt Q12809). As to the kind of experiment: Inhibition of human ERG expressed in CHO cells by automated patch clamp method. Type of test: cell-based. In general terms: In patch-clamp work, channel activity is measured electrically.
Sequence of Voltage-gated inwardly rectifying potassium channel KCNH2 (Q12809 whole entry): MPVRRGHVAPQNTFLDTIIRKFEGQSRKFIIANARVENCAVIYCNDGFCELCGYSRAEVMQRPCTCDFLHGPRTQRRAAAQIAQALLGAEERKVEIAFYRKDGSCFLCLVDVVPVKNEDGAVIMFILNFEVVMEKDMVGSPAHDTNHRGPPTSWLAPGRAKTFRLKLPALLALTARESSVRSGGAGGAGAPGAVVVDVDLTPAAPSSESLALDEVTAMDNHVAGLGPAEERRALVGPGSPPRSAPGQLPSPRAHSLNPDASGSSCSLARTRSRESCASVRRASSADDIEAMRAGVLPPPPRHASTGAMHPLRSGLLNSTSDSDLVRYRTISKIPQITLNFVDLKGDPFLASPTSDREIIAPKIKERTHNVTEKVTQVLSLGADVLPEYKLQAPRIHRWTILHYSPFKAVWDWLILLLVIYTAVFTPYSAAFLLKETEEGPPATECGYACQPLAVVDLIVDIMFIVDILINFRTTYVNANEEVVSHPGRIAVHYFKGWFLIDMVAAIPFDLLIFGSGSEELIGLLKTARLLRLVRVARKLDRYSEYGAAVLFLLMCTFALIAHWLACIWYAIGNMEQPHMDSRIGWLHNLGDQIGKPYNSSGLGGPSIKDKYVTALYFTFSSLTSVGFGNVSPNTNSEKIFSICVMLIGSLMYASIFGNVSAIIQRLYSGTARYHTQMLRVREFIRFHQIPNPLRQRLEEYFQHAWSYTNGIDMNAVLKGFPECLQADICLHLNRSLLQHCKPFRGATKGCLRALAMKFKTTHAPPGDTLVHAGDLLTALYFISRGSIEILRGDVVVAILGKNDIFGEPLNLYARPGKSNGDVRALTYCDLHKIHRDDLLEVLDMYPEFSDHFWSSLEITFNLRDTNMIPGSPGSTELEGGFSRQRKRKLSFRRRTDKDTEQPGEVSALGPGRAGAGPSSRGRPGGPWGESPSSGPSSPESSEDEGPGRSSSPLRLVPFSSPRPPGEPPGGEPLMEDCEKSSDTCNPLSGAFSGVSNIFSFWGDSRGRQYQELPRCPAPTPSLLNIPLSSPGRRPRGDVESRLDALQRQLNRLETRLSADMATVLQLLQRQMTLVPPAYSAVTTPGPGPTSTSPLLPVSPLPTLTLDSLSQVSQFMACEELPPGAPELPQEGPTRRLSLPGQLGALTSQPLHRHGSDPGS

Sequence of Tyrosine-protein kinase JAK2 (Homo sapiens) (O60674 whole entry): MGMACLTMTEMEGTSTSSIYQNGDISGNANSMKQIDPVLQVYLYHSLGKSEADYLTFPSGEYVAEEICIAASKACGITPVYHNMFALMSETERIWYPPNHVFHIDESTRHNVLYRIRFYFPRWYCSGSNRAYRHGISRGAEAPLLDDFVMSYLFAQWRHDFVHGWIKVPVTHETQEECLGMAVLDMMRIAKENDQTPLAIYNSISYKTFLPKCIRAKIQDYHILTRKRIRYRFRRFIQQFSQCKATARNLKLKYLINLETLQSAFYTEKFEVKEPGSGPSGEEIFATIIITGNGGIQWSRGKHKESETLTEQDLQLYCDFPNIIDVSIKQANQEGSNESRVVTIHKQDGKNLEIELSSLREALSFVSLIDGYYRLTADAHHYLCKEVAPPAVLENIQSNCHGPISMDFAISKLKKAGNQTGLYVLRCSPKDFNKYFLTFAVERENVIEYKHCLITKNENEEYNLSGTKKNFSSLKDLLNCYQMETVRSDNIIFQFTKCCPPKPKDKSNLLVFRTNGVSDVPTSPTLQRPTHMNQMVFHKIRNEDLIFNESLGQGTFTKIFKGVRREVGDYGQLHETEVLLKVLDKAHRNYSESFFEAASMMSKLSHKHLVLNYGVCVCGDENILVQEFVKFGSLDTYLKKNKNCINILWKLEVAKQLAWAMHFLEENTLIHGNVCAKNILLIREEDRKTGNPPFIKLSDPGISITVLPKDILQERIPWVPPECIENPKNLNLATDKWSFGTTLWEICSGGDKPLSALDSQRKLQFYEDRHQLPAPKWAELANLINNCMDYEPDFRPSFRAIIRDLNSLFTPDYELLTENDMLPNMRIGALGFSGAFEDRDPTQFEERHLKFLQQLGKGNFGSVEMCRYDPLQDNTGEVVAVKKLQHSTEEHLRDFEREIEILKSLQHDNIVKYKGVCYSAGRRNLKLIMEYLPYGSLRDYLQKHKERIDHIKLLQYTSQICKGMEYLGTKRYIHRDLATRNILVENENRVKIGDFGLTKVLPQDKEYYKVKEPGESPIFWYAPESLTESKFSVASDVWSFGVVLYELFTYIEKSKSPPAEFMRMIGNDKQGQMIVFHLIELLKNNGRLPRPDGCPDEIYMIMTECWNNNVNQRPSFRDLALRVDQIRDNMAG
Sequence of Casein kinase II subunit alpha (Homo sapiens) (P68400 whole entry, looked up): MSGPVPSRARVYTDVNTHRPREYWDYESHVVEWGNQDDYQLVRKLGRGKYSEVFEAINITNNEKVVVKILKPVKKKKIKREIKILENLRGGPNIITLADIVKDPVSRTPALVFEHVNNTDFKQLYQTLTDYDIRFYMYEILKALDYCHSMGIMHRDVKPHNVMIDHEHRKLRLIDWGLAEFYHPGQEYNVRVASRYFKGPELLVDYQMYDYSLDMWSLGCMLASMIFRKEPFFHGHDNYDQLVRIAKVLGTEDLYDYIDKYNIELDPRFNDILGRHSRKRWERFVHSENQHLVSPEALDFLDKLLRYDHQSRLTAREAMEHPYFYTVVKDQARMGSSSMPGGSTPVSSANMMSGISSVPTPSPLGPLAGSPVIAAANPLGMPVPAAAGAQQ
Sequence of Tyrosine-protein kinase Yes (Homo sapiens) (P07947 2-543 limits assumed): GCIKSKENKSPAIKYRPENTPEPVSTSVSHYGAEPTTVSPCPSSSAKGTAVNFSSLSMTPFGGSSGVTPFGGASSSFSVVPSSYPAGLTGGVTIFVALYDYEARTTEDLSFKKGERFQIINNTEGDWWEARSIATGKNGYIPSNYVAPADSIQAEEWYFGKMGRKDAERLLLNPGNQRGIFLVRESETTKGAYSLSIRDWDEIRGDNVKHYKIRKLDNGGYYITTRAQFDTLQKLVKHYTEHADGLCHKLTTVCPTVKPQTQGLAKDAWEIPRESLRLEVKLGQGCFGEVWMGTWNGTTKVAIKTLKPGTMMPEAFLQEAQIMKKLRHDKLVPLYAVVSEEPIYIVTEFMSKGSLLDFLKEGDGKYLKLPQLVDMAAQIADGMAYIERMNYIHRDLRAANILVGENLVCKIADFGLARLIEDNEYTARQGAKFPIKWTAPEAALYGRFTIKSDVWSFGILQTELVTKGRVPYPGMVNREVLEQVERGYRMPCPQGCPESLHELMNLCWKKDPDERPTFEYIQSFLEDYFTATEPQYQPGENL
Sequence of High affinity nerve growth factor receptor (Homo sapiens) (P04629 33-796 limits assumed): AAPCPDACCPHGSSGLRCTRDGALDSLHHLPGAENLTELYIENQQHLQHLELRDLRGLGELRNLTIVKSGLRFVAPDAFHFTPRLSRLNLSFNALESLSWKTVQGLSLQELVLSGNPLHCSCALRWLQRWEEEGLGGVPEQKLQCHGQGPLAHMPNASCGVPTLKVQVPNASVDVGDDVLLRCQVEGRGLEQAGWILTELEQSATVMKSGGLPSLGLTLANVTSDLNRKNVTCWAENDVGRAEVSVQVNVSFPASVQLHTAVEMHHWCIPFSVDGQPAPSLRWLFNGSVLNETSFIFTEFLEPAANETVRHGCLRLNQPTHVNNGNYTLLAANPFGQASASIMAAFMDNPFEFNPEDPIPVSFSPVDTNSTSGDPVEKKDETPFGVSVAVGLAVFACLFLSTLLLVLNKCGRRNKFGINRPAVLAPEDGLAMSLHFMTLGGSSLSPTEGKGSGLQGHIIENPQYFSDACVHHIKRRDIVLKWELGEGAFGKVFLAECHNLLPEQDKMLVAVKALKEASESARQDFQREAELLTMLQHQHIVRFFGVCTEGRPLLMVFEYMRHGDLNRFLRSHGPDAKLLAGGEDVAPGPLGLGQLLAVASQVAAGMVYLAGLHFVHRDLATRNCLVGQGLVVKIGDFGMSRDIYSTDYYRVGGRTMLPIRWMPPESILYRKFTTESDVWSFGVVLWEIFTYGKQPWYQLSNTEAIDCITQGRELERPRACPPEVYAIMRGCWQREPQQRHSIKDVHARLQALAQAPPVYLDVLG

For the compound `CC(C)(O)[C@H]1CC[C@H](Nc2ccn3ncc(-c4cccc(Cl)c4)c3n2)CC1`, the EC50 (commonly the concentration that produces a half-maximal response) in test [1] worked out at 600 nM. In addition, the IC50 (usually the midpoint of a concentration-inhibition curve) was 125 nM in test [2] and over 30000 nM in test [8]. Moreover, the inhibition (in general, the share of the control response that was lost under treatment) in test [3] was over 50%; in test [4] it was over 50%; in test [5], over 80%; in test [6], over 90%; in test [7], over 50%.
